{"data": "Published values from different studies", "target": "Beta-1 adrenergic receptor (ADRB1, Homo sapiens, UniProt P08588)", "tested at": "10 µM", "note": "Each line is one published result; the experiments were not run side by side."}
{"SMILES": "O=C1N=C(N2CCCCN2)S/C1=C\\c1ccc(F)cc1O", "test": "ligand displacement, radioligand", "inhibition [%]": "< 10"}
{"SMILES": "C[C@H](c1ccc(F)cc1)N(Cc1ccc(Cl)c(C(=O)O)c1)C(=O)c1cnc2ccccc2c1", "test": "cell-free assay", "inhibition [%]": -0.35}
{"SMILES": "O=C(Nc1ccc(S(=O)(=O)N2CCC(Cl)CC2)cc1)c1ccc([N+](=O)[O-])o1", "test": "ligand displacement, radioligand", "inhibition [%]": 1}
{"SMILES": "CCN(Cc1ccccc1C(F)(F)F)C(=O)C1CCN(S(=O)(=O)c2ccc3[nH]ncc3c2)CC1", "test": "ligand displacement, radioligand", "inhibition [%]": 3}
{"SMILES": "CCN(CC)c1ccc(C2Nc3ccc(C(=O)c4ccccc4)cc3NC3=C2C(=O)CC(C)(C)C3)cc1 (centres unmarked)", "test": "ligand displacement, radioligand", "inhibition [%]": -1}
{"SMILES": "Oc1cccc(Nc2nc(-c3ccc(F)cc3F)cs2)c1", "test": "cell-free assay", "inhibition [%]": -36.5}
{"SMILES": "CCCNc1nc2ccccc2n1Cc1ccc(Cl)cc1", "test": "ligand displacement", "inhibition [%]": 19.5}
{"SMILES": "Ic1cccc2cnccc12", "test": "ligand displacement, radioligand", "inhibition [%]": 2}
{"SMILES": "O=C(c1ccc(F)cc1)N(Cc1ccccc1)C1CCCCC1", "test": "cell-free assay", "inhibition [%]": 4}
{"SMILES": "NS(=O)(=O)c1cc(NC(=O)C2(c3ccccc3Cl)CC2)ccc1Oc1cccc(Cl)c1", "test": "cell-free assay", "inhibition [%]": -3.09}
{"SMILES": "N#Cc1cc(Cn2c(N3CCCC3)nc3ccccc32)ccc1F", "test": "ligand displacement", "inhibition [%]": -9.19}
